Here are results for 18 compounds from ChEMBL document CHEMBL1155496, “Discovery of pyrazolyl propionyl cyclohexenamide derivatives as full agonists for the high affinity niacin receptor GPR109A” (Bioorg Med Chem Lett, 2010).

The target in series [1] is Hydroxycarboxylic acid receptor 2 (Homo sapiens) (UniProt Q8TDS4). Nature of the series: Serum shift in 3H-niacin binding to GPR109A receptor with 4% human serum.
Series [2] is described as follows: Bioavailability in mouse at 1 mg/kg, iv and 2 mg/kg, po. The following applies: in vivo. Type of series: ADME, organism-based. Put shortly:
(§1)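 Formulated at 0.2 mg/mL in ethanol/PEG/water (10:40:50). Dosed 1 mg/kg IV and 2 mg/kg PO, n = 3 per route. Blood was protein-precipitated with acetonitrile and drug concentration measured by LC/MS/MS.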

Series [3] in a line: Clearance in mouse at 1 mg/kg, iv and 2 mg/kg, po. The conditions noted are these: in vivo. Type of series: ADME, organism-based. Put shortly:
as §1

The nature of series [4]: Cmax in mouse at 1 mg/kg, iv and 2 mg/kg, po. The conditions noted are these: in vivo. Type of series: ADME, organism-based. Put shortly:
as §1

The nature of series [5]: Half life in mouse at 1 mg/kg, iv and 2 mg/kg, po. The following applies: in vivo. Type of series: ADME, organism-based. Put shortly:
as §1

The nature of series [6]: Volume of distribution at steady state in mouse at 1 mg/kg, iv and 2 mg/kg, po. The following applies: in vivo, read-out: Vdss. Type of series: ADME, organism-based. In outline:
as §1

The test system of series [7] is Adipocyte. Nature of the series: Inhibition of lipolysis in human adipocytes assessed as free glycerol level. Type of series: functional, cell-based. Put shortly:
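Lipolysis in human adipocytes; free glycerol release measured and used to calculate IC50.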

Series [8] deals with Cytochrome P450 2C9 (Homo sapiens, UniProt P11712). In words: Inhibition of CYP2C9 in human liver microsomes. Type of series: ADME, Microsome.
Series [9] addresses T1, Cytochrome P450 2C8 (Homo sapiens, UniProt P10632).
T1 sequence (P10632 whole entry): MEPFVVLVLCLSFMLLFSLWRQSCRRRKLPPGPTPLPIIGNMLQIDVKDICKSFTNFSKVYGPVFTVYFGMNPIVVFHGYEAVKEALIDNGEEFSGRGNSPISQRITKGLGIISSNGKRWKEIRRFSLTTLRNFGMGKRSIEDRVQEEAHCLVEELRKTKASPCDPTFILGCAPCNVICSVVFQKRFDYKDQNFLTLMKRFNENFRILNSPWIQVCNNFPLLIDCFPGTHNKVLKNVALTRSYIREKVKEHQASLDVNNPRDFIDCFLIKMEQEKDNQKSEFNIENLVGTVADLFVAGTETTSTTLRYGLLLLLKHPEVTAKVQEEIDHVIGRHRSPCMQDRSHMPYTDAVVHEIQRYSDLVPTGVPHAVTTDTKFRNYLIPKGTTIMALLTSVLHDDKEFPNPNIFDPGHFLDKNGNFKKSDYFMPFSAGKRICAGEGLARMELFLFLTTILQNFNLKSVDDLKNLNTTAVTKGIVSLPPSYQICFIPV
In words: Inhibition of CYP2C8 in human liver microsomes. Type of series: ADME, Microsome. Put shortly: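 Human liver microsomes with taxol as substrate and montelukast as positive control. IC50 determined.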

Series [10] can be described thus: Clearance in rat at 1 mg/kg, iv and 2 mg/kg, po. Type of series: ADME, organism-based. The conditions noted are these: in vivo. Put shortly:
as §1

Series [11] is described as follows: Bioavailability in rat at 1 mg/kg, iv and 2 mg/kg, po. The following applies: in vivo. Type of series: ADME, organism-based. In outline: as §1
Series [12] is described as follows: Cmax in rat at 1 mg/kg, iv and 2 mg/kg, po. Type of series: ADME, organism-based. The following applies: in vivo. In outline: as §1
A short description of series [13]: Half life in rat at 1 mg/kg, iv and 2 mg/kg, po. Type of series: ADME, organism-based. The following applies: in vivo. In outline: as §1
Series [14] in a line: Volume of distribution at steady state in rat at 1 mg/kg, iv and 2 mg/kg, po. Type of series: ADME, organism-based. The conditions noted are these: in vivo, read-out: Vdss. Put shortly: as §1

Sequence of Cytochrome P450 2C9 (P11712 whole entry): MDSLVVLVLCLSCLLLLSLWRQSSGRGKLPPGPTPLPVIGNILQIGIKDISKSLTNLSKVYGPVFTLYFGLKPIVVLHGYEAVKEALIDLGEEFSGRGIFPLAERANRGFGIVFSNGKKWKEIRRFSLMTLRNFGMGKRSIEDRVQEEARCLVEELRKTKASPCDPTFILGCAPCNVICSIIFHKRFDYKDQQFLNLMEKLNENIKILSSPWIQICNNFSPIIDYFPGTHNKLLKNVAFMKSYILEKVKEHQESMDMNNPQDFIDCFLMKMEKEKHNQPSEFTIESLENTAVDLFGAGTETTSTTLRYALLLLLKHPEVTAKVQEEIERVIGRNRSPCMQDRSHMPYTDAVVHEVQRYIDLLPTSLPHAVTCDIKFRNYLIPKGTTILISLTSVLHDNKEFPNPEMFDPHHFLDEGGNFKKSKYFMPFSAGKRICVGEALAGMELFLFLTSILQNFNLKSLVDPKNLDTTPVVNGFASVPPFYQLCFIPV
Sequence of Hydroxycarboxylic acid receptor 2 (Homo sapiens) (Q8TDS4 whole entry): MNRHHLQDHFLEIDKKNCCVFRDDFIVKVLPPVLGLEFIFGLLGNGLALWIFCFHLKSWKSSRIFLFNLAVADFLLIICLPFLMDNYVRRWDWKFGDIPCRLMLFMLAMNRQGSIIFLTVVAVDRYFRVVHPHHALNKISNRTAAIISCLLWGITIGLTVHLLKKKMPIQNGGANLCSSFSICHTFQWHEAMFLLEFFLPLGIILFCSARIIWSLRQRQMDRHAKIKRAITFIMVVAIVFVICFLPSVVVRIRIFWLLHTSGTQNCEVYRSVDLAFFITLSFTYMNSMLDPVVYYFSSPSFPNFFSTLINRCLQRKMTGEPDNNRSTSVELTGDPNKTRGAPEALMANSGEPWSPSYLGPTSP

`CC(Cc1ccn(-c2ccc(O)cn2)n1)C(=O)Nc1ccccc1C(=O)O` (stereo unspecified): the serum shift in [1] was found to be 200.
For `O=C(CCc1cnn(-c2ccc(O)cc2)c1)Nc1ccccc1C(=O)O`, the bioavailability in [2] came to 21%. In addition, the clearance in series [3] was found to be 17 mL/min/kg. For the same compound, the peak level in series [4] (Cmax) was 480 nM. In series [5], this compound had a half-life of 3.5 h. The serum shift in [1] came to 70. Also, the Vd in [6] amounted to 3.56 L/kg.
As to `Cc1c(CC(C)C(=O)Nc2ccccc2C(=O)O)cnn1-c1ccc(O)cc1` (stereo unspecified), the IC50 was determined as 0.06 µM in series [7], 22 µM in [8] and 34 µM in [9]. The serum shift in series [1] was determined as 60.
Turning to `O=C(CCc1ccn(-c2ccccc2)n1)Nc1ccccc1C(=O)O`, the IC50 in series [8] stood at 2.5 µM; in [9] it was 2.7 µM.
Compound `CC(Cc1ccn(-c2ccc(O)cn2)n1)C(=O)NC1=C(C(=O)O)CCC(c2cccc(F)c2F)C1` (stereo unspecified) returned a clearance in series [10] of 28 mL/min/kg. The compound also had a bioavailability in series [11] of 4.5%. This compound returned a Cmax in series [12] of 30 nM. Further, the serum shift in series [1] was determined as 30. Also, in [13], the half-life was 0.74 h. Besides, the Vd in series [14] worked out at 0.36 L/kg.
For `CC(Cc1ccn(-c2ccc(O)cn2)n1)C(=O)NC1=C(C(=O)O)CC[C@@H](C)C1` (stereo partly specified), the serum shift in series [1] came out at 290.
On the same count and under the same terms, in the case of `CCCC1CCC(C(=O)O)=C(NC(=O)C(C)Cc2ccn(-c3ccc(O)cn3)n2)C1` (stereo unspecified) it was 110.
For the compound `Cc1c(CC(C)C(=O)NC2=C(C(=O)O)CCCC2)cnn1-c1ccc(O)cc1` (stereo unspecified), the bioavailability in series [2] came out at 52%. In series [3], the clearance was found to be 3.5 mL/min/kg. The IC50 was 0.07 µM in [7], greater than 100 µM in series [8] and greater than 100 µM in [9]. Besides, the Cmax in series [4] is 4780 nM. In [5], the half-life is 4.8 h. For the same compound, the serum shift in series [1] came out at 50. Moreover, the Vd in [6] worked out at 0.68 L/kg.
As for `O=C(CCc1cnn(-c2ccc(O)cn2)c1)NC1=C(C(=O)O)CCCC1`, the bioavailability in [2] worked out at 46%. This compound gave a clearance in series [3] of 1.2 mL/min/kg. For the same compound, in series [4], the highest concentration (Cmax) stood at 11500 nM. This compound had a half-life in series [5] of 3.3 h. The serum shift in series [1] turned out to be 240. The compound further came in with an IC50 in series [8] greater than 50 µM. In addition, the Vd in series [6] came to 0.4 L/kg.
In the case of `CC(Cc1ccn(-c2ccc(O)cn2)n1)C(=O)NC1=C(C(=O)O)CCCC1` (stereo unspecified), the serum shift in series [1] was determined as 900.
`O=C(CCc1ccc(-c2ccc(O)cc2Cl)cc1)Nc1ccccc1C(=O)O` registered a bioavailability in [2] of 4.6%. Also, in [4], the highest level (Cmax) was 930 nM. In series [1], the serum shift is greater than 5000.
Consider `O=C(O)c1cccnc1` [NIACIN], for which the IC50 in series [7] worked out at 0.08 µM.
`CC(Cc1ccn(-c2ccc(O)cn2)n1)C(=O)NC1=C(C(=O)O)CCC(c2cccc(F)c2)C1` (stereo unspecified): the serum shift in series [1] is 40.
The same measure, in the same setting: in the case of `O=C(CCc1ccn(-c2ccc(O)cn2)n1)NC1=C(C(=O)O)CCCC1` it was 1000.
In the case of `CC(Cc1ccn(-c2ccc(O)cn2)n1)C(=O)NC1=C(C(=O)O)CC(c2cc(F)cc(F)c2)CC1` (stereo unspecified), the clearance in series [10] was determined as 8.6 mL/min/kg. In series [11], this compound registered a bioavailability of 39%. The same compound registered a Cmax in series [12] of 1580 nM. Further, the serum shift in [1] is 100. In addition, the IC50 amounted to 23 µM in series [8] and 7.7 µM in [9]. In series [13], the half-life is 5.5 h. Also, in [14], the Vd was determined as 0.53 L/kg.
On to `O=C(CCc1ccn(-c2ccc(O)cn2)n1)Nc1ccccc1C(=O)O`, for which, in series [1], the serum shift amounted to 170.
Same read-out and setting: in the case of `CC(Cc1ccn(-c2ccc(O)cn2)n1)C(=O)NC1=C(C(=O)O)CCC(c2cc(F)c(F)c(F)c2)C1` (stereo unspecified) it was 30.
Turning to `O=C(CCc1cnn(-c2ccccc2)c1)Nc1ccccc1C(=O)O`, the serum shift in [1] is 40. The compound further returned an IC50 in [8] of 15 µM.
